Key:
[1] = Drug metabolism in HFF cells assessed as PMEGpp levels at 1 uM measured for 14 days using [14C]-labelled compound by liquid scintillation counting; type: ADME, cell-based; conditions: human, 336 h, TDE = time-dependent effect, time 14 day
In short: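 After 48 h exposure to 1 μM [14C]-labelled compound, drug removed from HFF cells. Persistence of intracellular PMEGpp followed over time; average of two separate determinations.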

[2] = Drug uptake in HFF cells at 1 uM incubated for 1 to 48 hrs using [14C]-labelled compound by liquid scintillation counting; type: ADME, cell-based; conditions: human, TDE = time-dependent effect, time 1-48 hrs
In short: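 HFF cells exposed to 1 μM [14C]-labelled compound for 1 to 48 h. Cell-associated radioactivity measured in duplicate to assess uptake.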

[3] = Drug metabolism in HFF cells assessed as PMEG levels at 1 uM incubated for 48 hrs using [14C]-labelled compound by liquid scintillation counting; type: ADME, cell-based; conditions: human
In short: (§1)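 HFF cells exposed for 48 h to 1 μM [14C]-labelled compound, then drug removed. Intracellular PMEG, PMEGp and PMEGpp measured. Values are the average of two separate determinations.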

[4] = Drug metabolism in HFF cells assessed as PMEGp levels at 1 uM incubated for 48 hrs using [14C]-labelled compound by liquid scintillation counting; type: ADME, cell-based; conditions: human; in short: as §1
[5] = Cytotoxicity in human PBMC cells; type: cell-based
In short: (§2)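 Human PBMCs infected with a clinical HIV-1 isolate, with AZT as positive control. EC50 and CC50 reported as mean ± SD of three replicates; selectivity index = CC50/EC50.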

[6] = Inhibition of HIV1 92US727 replication in PHA-P-stimulated human PBMCs incubated for 7 days by reverse transcriptase activity based assay; type: functional, cell-based, Human immunodeficiency virus 1, PBMC
In short: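 Human PBMCs infected with a clinical HIV-1 isolate, with AZT as the positive control. Results are the mean of three replicates.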

[7] = Selectivity index, ratio of CC50 for human PBMC to EC50 for inhibition of HIV1 92US727 replication in PHA-P-stimulated human PBMCs; type: toxicity; conditions: for selectivity ratio: PBMCs, read-out: Ratio CC50/EC50; in short: as §2
[8] = Inhibition of HPV-11 DNA amplification in HEK293 cells incubated for 48 hrs by qPCR analysis; type: functional, cell-based, human papillomavirus 11
In short: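 HEK-293 cells cotransfected with an HPV-11 origin-containing plasmid and HPV-11 E1 and E2 expression vectors, then exposed to drug dilutions and incubated. Ori-plasmid amplification is measured by quantitative real-time PCR and EC50 is calculated. At least three independent experiments.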

[9] = Inhibition of HSV2 replication in HFF cells incubated for 7 days; type: functional, cell-based, Human alphaherpesvirus 2
[10] = (§3) Cytotoxicity in human C-33-A cells by CellTiter-Glo reagent assay; type: cell-based; conditions: C-33-A cells
In short: (§4)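 HPV-negative cervical cancer C33A cells transiently transfected with type-matched HPV-11, -16 or -18 E1 and E2 expression vectors plus an ori-plasmid carrying a NanoLuc reporter. After drug dilutions and incubation, ori-plasmid replication is read as the rise in luciferase activity and EC50 is determined. Cytotoxicity (CC50) is measured in C33A cells by CellTiter-Glo.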

[11] = (§5) Cytotoxicity in HFF cells incubated for 7 days by CellTiter-Glo assay; type: cell-based; conditions: human, HFF cells; time 7 day
HEK293 = experiment: Cytotoxicity in HEK293 cells by CellTiter-Glo assay; conditions: human, hek293
[12] = Selectivity index, ratio of CC50 for C-33-A cells to EC50 for inhibition of HPV-11 DNA amplification in C-33-A cells
In short: (§6)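 Ratio CC50/EC50. CC50 is from CellTiter-Glo in C33A cells. EC50 is from NanoLuc luciferase readout of HPV ori-plasmid replication in C33A cells cotransfected with type-matched E1/E2 vectors.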

[13] = Selectivity index, ratio of CC50 for HEK293 cells to EC50 for inhibition of HPV-16 DNA amplification in HEK293 cells
In short: (§7)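 Ratio CC50/EC50 in HEK-293 cells. CC50 is by CellTiter-Glo. EC50 is by qPCR of HPV-11 or HPV-16 ori-plasmid amplification in cells cotransfected with type-matched E1/E2 expression vectors.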

[14] = Inhibition of HPV-16 DNA amplification in C-33-A cells incubated for 48 hrs by luciferase reporter gene assay; type: functional, cell-based, Human papillomavirus 16; conditions: for EC50: c-33-a; for EC90: time 48 hrs; in short: as §4
[15] = Selectivity index, ratio of CC50 for C-33-A cells to EC90 for inhibition of HPV-11 DNA amplification in C-33-A cells
[16] = Selectivity index, ratio of CC50 for C-33-A cells to EC90 for inhibition of HPV-16 DNA amplification in C-33-A cells
In short: (§8)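 Ratio CC50/EC90. CC50 is from CellTiter-Glo cytotoxicity in C33A cells. EC90 is from NanoLuc luciferase readout of HPV-16 or -18 ori-plasmid replication in C33A cells cotransfected with type-matched E1/E2 vectors.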

[17] = Selectivity index, ratio of CC50 for C-33-A cells to EC90 for inhibition of HPV-18 DNA amplification in C-33-A cells; in short: as §8
[18] = Selectivity index, ratio of CC50 for C-33-A cells to EC50 for inhibition of HPV-18 DNA amplification in C-33-A cells; in short: as §6
[19] = Inhibition of HPV-11 DNA amplification in C-33-A cells incubated for 48 hrs by luciferase reporter gene assay; type: functional, cell-based, human papillomavirus 11; conditions: for EC50: c-33-a; for EC90: time 48 hrs; in short: as §4
[20] = Inhibition of HPV-16 DNA amplification in HEK293 cells incubated for 48 hrs by qPCR analysis; type: functional, cell-based, Human papillomavirus 16
In short: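 HEK-293 cells cotransfected with an HPV-16 origin-containing plasmid and HPV-16 E1 and E2 expression vectors, then treated with drug dilutions and incubated. Ori-plasmid amplification quantified by real-time qPCR; EC50 calculated from at least three independent experiments.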

[21] = Selectivity index, ratio of CC50 for HFF to EC50 for inhibition of HSV2 replication in HFF cells; type: toxicity, cell-based; conditions: human
[22] = Selectivity index, ratio of CC50 for HEK293 cells to EC50 for inhibition of HPV-11 DNA amplification in HEK293 cells; in short: as §7
[23] = Selectivity index, ratio of CC50 for C-33-A cells to EC50 for inhibition of HPV-16 DNA amplification in C-33-A cells; in short: as §6
[24] = Inhibition of HPV-18 DNA amplification in C-33-A cells incubated for 48 hrs by luciferase reporter gene assay; type: functional, cell-based, human papillomavirus 18; conditions: for EC50: c-33-a; for EC90: time 48 hrs; in short: as §4
[25] = Stability in MEM supplemented with either normal or heat inactivated 10% FBS assessed as compound remaining at 37 degC after 38 days by reverse phase HPLC analysis; conditions: time 38.0 day
In short: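 Compound incubated at 37 °C in MEM with 10% FBS, either normal or heat-inactivated. After 38 days, analysed by reverse-phase HPLC on a polar RP column with a water/methanol gradient at 0.8 mL/min. Remaining parent and monoester degradation product quantified as peak area.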

human papillomavirus 11 = experiment: Potency index, ratio of EC50 for cidofovir to EC50 for test compound for inhibition of HPV-11 DNA amplification in C-33-A cells incubated for 48 hrs by luciferase reporter gene assay; type: functional
C-33-A = experiment: as §3; type: cell-based; conditions: c-33-a; in short: as §4
HFF = experiment: as §5; type: cell-based; conditions: human, hff, 168 h; time 7 day
[26] = Human immunodeficiency virus 1, 92US727, PBMC, 168 h

Structure (SMILES) | EC50 [6, 26] | selectivity ratio [7] | CC50 (HEK293) | Ratio CC50/EC50 [12] | CC50 ([5]; pbmc) | Ratio CC50/EC50 [13] | EC50 [14] | EC90 [14] | Ratio [15] | Ratio [16] | Ratio [17] | Ratio CC50/EC50 [18] | EC50 [19] | EC90 [19] | EC50 [20] | Ratio CC50/EC50 [22] | Ratio CC50/EC50 [23] | EC50 [24] | EC90 [24] | further results
CCCCCCCCCCCCCCCCCCOCCOP(=O)(COCCn1cnc2c(=O)[nH]c(N)nc21)OCc1ccccc1 (stereo unspecified) |  |  |  |  |  |  |  |  |  |  |  |  |  |  |  |  |  |  |  | Drug metabolism [1]: Tde; Drug uptake [2]: Tde; Drug uptake [3]: Metabolite_Detected; Drug uptake [4]: Metabolite_Detected
Cc1cn([C@H]2C[C@H](N=[N+]=[N-])[C@@H](CO)O2)c(=O)[nH]c1=O [ZIDOVUDINE] | 4 nM | > 250 |  |  |  |  |  |  |  |  |  |  |  |  |  |  |  |  |  | CC50 ([5]; PBMC cells): > 1000 nM
CCCCCCCCCCCCCCCCCCOCCOP(=O)(COCCn1cnc2c(=O)[nH]c(N)nc21)OCc1ccccc1 (stereo in doubt; form 3) | 3 nM | 16.3 | 83000 nM | >14 | 40 nM | 120 | 220 nM | 1500 nM | >4 | >7 | >7 | >37 | 710 nM | 2500 nM | 690 nM | 170 | >45 | 270 nM | 1400 nM | EC50 [8]: 500 nM; EC50 ([9]; Human alphaherpesvirus 2, HFF, 168 h): 32 nM; CC50 [10]: > 10000 nM; CC50 at 168 h [11]: 6100 nM; selectivity ratio ([21]; HFF cells, read-out: Ratio CC50/EC50): 190
CCCCCCCCCCCCCCCCCCOCCOP(=O)(COCCn1cnc2c(=O)[nH]c(N)nc21)OCc1ccccc1 (stereo in doubt; form 1) [listing 1 of 2 here] |  |  |  |  |  |  |  |  |  |  |  |  |  |  |  |  |  |  |  | Stability [25]: 83%
CCCCCCCCCCCCCCCCCCOCCOP(=O)(COCCn1cnc2c(=O)[nH]c(N)nc21)OCc1ccccc1 (stereo in doubt; form 1) [listing 2 of 2 here] |  |  | 17000 nM | 61 | 20 nM | 85 | 40 nM | 640 nM | 15 | >16 | >17 | >100 | 180 nM | 720 nM | 200 nM | 42 | >250 | 100 nM | 590 nM | Ratio EC50 (human papillomavirus 11): >300; EC50 ([9]; hff): 22 nM; CC50 (C-33-A): ≥ 10000 nM; CC50 (HFF): 5200 nM; EC50 ([6]; pbmc): 2 nM; Ratio CC50/EC50 ([7]; pbmc): 11; Ratio CC50/EC50 [21]: 240

Source: ChEMBL document CHEMBL4715800, “Synthesis and Antiviral Evaluation of Octadecyloxyethyl Benzyl 9-[(2-Phosphonomethoxy)ethyl]guanine (ODE-Bn-PMEG), a Potent Inhibitor of Transient HPV DNA Amplification” (J Med Chem, 2016)
